# Results as given in paper PMC5839514 (MedChemComm, 2017).
# Where two headings read alike, the source gives them in different places.
# Assays:
# lung epithelial BEAS-2B = assay: Cell proliferation assay, normal lung epithelial BEAS-2B cells; assay type: cell-based
# Method in brief: (§1)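 Cells were obtained from a university collaborator and grown in RPMI or DMEM with 5% or 10% fetal bovine serum plus 1% penicillin/streptomycin. The medium for each line is not specified. Cells were seeded at 3 × 10^4 per well and treated with test compound or DMSO. After 4 days, cell number and viability were counted on an automated cell viability analyzer.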
# fibroblast HEL 299 cells = assay: Cell proliferation assay, normal fibroblast HEL 299 cells; assay type: cell-based
# Method in brief: as §1
# [1] = system: LS174T colon cancer cells; assay: Cell proliferation assay, LS174T colon cancer cells; assay type: cell-based; conditions: Table 3
# Method in brief: (§2)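 Cells were kept in RPMI or DMEM with 5% or 10% fetal bovine serum and 1% penicillin/streptomycin. They were plated at 3 × 10^4 cells per well in 12-well plates and treated with DMSO or test compound. After 4 days, cell number and viability were counted on a Vi-Cell viability analyzer. Inhibition is relative to DMSO.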
# HT-29 = assay: Cell proliferation assay, HT-29 colon cancer cells; assay type: cell-based
# Method in brief: as §2
# [2] = system: cyclin-dependent kinase inhibitor p21^Wif1/Cip1; assay: Western blot of p21^Wif1/Cip1 in LS174T cells; assay type: cell-based; conditions: 300 nM
# Water solubility = assay type: physicochemical; conditions: for Water solubility of hydrochloride salt: hydrochloride salts
# [3] = system: LS174T colon cancer cells; conditions: cited from earlier work; for Inhibition of proliferation (%) of LS174T cells: Table 1
# cyclin D1 = assay: Western blot of cyclin D1 in LS174T cells; assay type: cell-based; conditions: 300 nM
# Method in brief: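 LS174T colon cancer cells were exposed to test compound at 300 nM. Lysates were immunoblotted with antibodies against cyclin D1, p21Wif1/Cip1 and β-tubulin.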
smiles,measurement,setting,value
N.N.[Cl][Pt][Cl] [Cisplatin],Percentage inhibition of the proliferation of normal cells,lung epithelial BEAS-2B; 1 μM,39.2±14.9%
same,Percentage inhibition of the proliferation of normal cells,lung epithelial BEAS-2B; 10 μM,82.4±0.2%
same,Percentage inhibition of the proliferation of normal cells,fibroblast HEL 299 cells; 1 μM,37.5±4.1%
same,Percentage inhibition of the proliferation of normal cells,fibroblast HEL 299 cells; 10 μM,57.8±0.3%
same,Percentage inhibition of the proliferation of colon cancer cells,[1]; 1 μM,24.2±5.6%
same,Percentage inhibition of the proliferation of colon cancer cells,[1]; 10 μM,82.1±1.4%
same,Percentage inhibition of the proliferation of colon cancer cells,HT-29; 1 μM,4.4±5.9%
same,Percentage inhibition of the proliferation of colon cancer cells,HT-29; 10 μM,72.7±3.5%
"CN(C)c1ccc(C#Cc2c(F)cccc2F)cc1 [Compound 2, 4-((2,6-difluorophenyl)ethynyl)-N,N-dimethylaniline]",Effect on p21^Wif1/Cip1 (western blot),[2],induced cyclin-dependent kinase inhibitor p21^Wif1/Cip1
same,Water solubility,Water solubility; parent compound,sparingly water-soluble
same,Inhibition of cell proliferation (%) of colon cancer LS174T cells,"[3]; 30 nM, Table 2",57±1.2%
same,Inhibition of proliferation (%) of LS174T cells,[3]; 100 nM,85.2±0.5%
same,Inhibition of proliferation (%) of LS174T cells,[3]; 1 μM,99.5±0.1%
same,Effect on cyclin D1 (western blot),cyclin D1,inhibited cyclin D1
"CN(C)c1ncc(C#Cc2c(F)cccc2F)c2ccccc12 [Compound 5mm, 4-((2,6-Difluorophenyl)ethynyl)-N,N-dimethylisoquinolin-1-amine]",Effect on p21^Wif1/Cip1 (western blot),[2],induced cyclin-dependent kinase inhibitor p21^Wif1/Cip1
same,Effect on cyclin D1 (western blot),cyclin D1,inhibited cyclin D1
"CNc1ncc(C#Cc2c(F)cccc2F)c2ccccc12 [Compound 5nn, 4-((2,6-Difluorophenyl)ethynyl)-N-methylisoquinolin-1-amine]",Effect on p21^Wif1/Cip1 (western blot),[2],induced cyclin-dependent kinase inhibitor p21^Wif1/Cip1
same,Effect on cyclin D1 (western blot),cyclin D1,inhibited cyclin D1
"CN1CCN(c2ncc(C#Cc3c(F)cccc3F)c3ccccc23)CC1.Cl [Compound 5oo, 4-((2,6-Difluorophenyl)ethynyl)-1-(4-methylpiperazin-1-yl)isoquinoline]",Water solubility of hydrochloride salt,Water solubility,completely water-soluble
"CN(C)c1ncc(C#Cc2c(F)cccc2F)c2ncccc12 [Compound 5pp, 8-((2,6-Difluorophenyl)ethynyl)-N,N-dimethyl-1,6-naphthyridin-5-amine]",Water solubility of hydrochloride salt,Water solubility,completely water-soluble
